Values after ≈ are worked out from the molar mass of the structure shown. Where only a bound is given, the exact number is not on record here.

This series can be described thus: Thermodynamic solubility of the compound in phosphate buffer at pH 7.2 to 7.4 at 1 mg after 48 hrs by shake flask method. It counts as physicochemical. The following applies: read-out: Therm_solubility. In short, it runs like this:
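Shake-flask method: 1 mg of solid ground in an agate mortar, taken up in 1.0 mL of a 1:1 mixture of phosphate buffer (pH 7.2–7.4) and EtOH, shaken 48 h at 25 °C. An aliquot was filtered (0.45 µm), the filtrate diluted in CH₃CN and analysed by HPLC-UV at 254 nm. Concentration was calculated from a prior calibration curve and corrected for dilution.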
Take `CCCOc1ccc(C[C@@H](Cc2ccccc2)C(=O)O)cc1CNC(=O)c1ccc(C23CC4CC(CC(C4)C2)C3)cc1`: the solubility thermodynamic at 48 h was under 1 µg/mL.

Consider `CCCOc1ccc(C[C@@H](Cc2ccccc2)C(=O)O)cc1CNC(=O)c1ccc(N2CCCCC2)cc1`, for which the solubility thermodynamic at 48 h is 10 µg/mL (≈ 19.4 µM). Regarding `CCCOc1ccc(C[C@@H](Cc2ccccc2)C(=O)O)cc1CNC(=O)c1ccc(N2CCCCCCC2)cc1`, the solubility thermodynamic at 48 h is under 10 µg/mL. With `CCCOc1ccc(C[C@@H](Cc2ccccc2)C(=O)O)cc1CNC(=O)c1ccc(N2CCCC(C)(C)C2)cc1` the figure was under 10 µg/mL; with `CCCOc1ccc(C[C@@H](Cc2ccccc2)C(=O)O)cc1CNC(=O)c1ccc(N2CCC(C)(C)CC2)cc1`, under 10 µg/mL; with `CCCOc1ccc(C[C@@H](Cc2ccccc2)C(=O)O)cc1CNC(=O)c1ccc(N2CC(C)(C)CC(C)(C)C2)cc1`, under 10 µg/mL. On to `CCCOc1ccc(C[C@@H](Cc2ccccc2)C(=O)O)cc1CNC(=O)c1ccc(N2C3CCCC2CC3)cc1`, for which the solubility thermodynamic at 48 h was 10 µg/mL (≈ 18.5 µM).

Regarding `CCCOc1ccc(C[C@@H](Cc2ccccc2)C(=O)O)cc1CNC(=O)c1ccc(N2C3CCCC2CCC3)cc1`, the solubility thermodynamic at 48 h was under 10 µg/mL. With `CCCOc1ccc(C[C@@H](Cc2ccccc2)C(=O)O)cc1CNC(=O)c1ccc(N2CC3CCC(C3)C2)cc1`, the solubility thermodynamic at 48 h is 10 µg/mL (≈ 18.5 µM). For `CCCOc1ccc(C[C@@H](Cc2ccccc2)C(=O)O)cc1CNC(=O)c1ccc(N2C3CC4CC(C3)CC2C4)cc1`, the solubility thermodynamic at 48 h was under 10 µg/mL.

The values above are taken from ChEMBL document CHEMBL3351353, “Molecular dynamics study-guided identification of cyclic amine structures as novel hydrophobic tail components of hPPARγ agonists” (Bioorg Med Chem Lett, 2014).
